One data set deals with Staphylococcus aureus. Briefly: Antibacterial activity against Staphylococcus aureus ATCC 6538 by microdilution method. The class given is functional. A digest of the protocol: (§1)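 Modified microdilution method. For the resin conjugates, the amount added to the medium volume was based on the total peptide quantity bound to the resin, as calculated by Fmoc titration.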
Background: Broth dilution looks for growth in wells or tubes with falling amounts of substance.

The next data set has as its system Micrococcus luteus. Briefly: Antibacterial activity against Micrococcus luteus ATCC 9341 by microdilution method. The class given is functional. The method in brief:
as §1

For another data set, the system named is Pseudomonas aeruginosa. Briefly: Antibacterial activity against Pseudomonas aeruginosa ATCC 9027 by microdilution method. The class given is functional. The method in brief:
as §1

Data set [1] is described as follows: Cytotoxicity against human erythrocytes assessed as hemolysis. The class given is cell-based. Particulars: erythrocyte.
Another data set relates to Escherichia coli. Briefly: Antibacterial activity against Escherichia coli ATCC 25922 by microdilution method. The class given is functional. The method in brief:
as §1

In brackets after ≈: the same amount, converted by molar mass. Residues, ends and D or L forms follow the SMILES beside them. A value given as a limit tells only on which side of the number the result lay.

What is called MIC is the smallest concentration in the dilution series that meets the test's criterion for growth inhibition. High values mean a less susceptible organism, low ones a more susceptible organism. For the compound `CC(C)[C@H](NC(=O)[C@H](CCCCN)NC(=O)[C@@H](NC(=O)[C@H](CCCCN)NC(=O)[C@H](Cc1ccccc1)NC(=O)[C@H](CCCCN)NC(=O)[C@@H](NC(=O)[C@H](CCCCN)NC(=O)[C@@H](N)Cc1ccccc1)C(C)C)C(C)C)C(=O)N[C@@H](CCCCN)C(N)=O` (H-FKVKFKVKVK-NH2), the MIC with Staphylococcus aureus was found to be 1.56 µg/mL (≈ 1.25 µM); in the data set with Micrococcus luteus it was 3.12 µg/mL (≈ 2.5 µM); with Pseudomonas aeruginosa, 6.25 µg/mL (≈ 5 µM); in the data set with Escherichia coli, 3.12 µg/mL (≈ 2.5 µM). In data set [1], the Activity entry is listed as “Not Active”.

`CC(C)[C@H](NC(=O)[C@H](CCCCN)NC(=O)[C@H](CCCCN)NC(=O)[C@H](CCCCN)NC(=O)[C@H](CCCCN)NC(=O)[C@H](CCCCN)NC(=O)[C@@H](NC(=O)[C@@H](NC(=O)[C@@H](N)Cc1ccccc1)C(C)C)C(C)C)C(=O)N[C@@H](Cc1ccccc1)C(N)=O` (H-FVVKKKKKVF-NH2): the MIC in the data set on Staphylococcus aureus, in the data set on Micrococcus luteus, against Pseudomonas aeruginosa and with Escherichia coli was above 400 µg/mL in each case.

Regarding `CC[C@H](C)[C@H](NC(=O)CN)C(=O)NCC(=O)N[C@@H](CCCCN)C(=O)N[C@@H](Cc1ccccc1)C(=O)N[C@@H](CC(C)C)C(=O)N[C@@H](Cc1c[nH]cn1)C(=O)N[C@@H](CO)C(=O)N[C@@H](C)C(=O)N[C@@H](CCCCN)C(=O)N[C@@H](CCCCN)C(=O)N[C@@H](Cc1ccccc1)C(=O)NCC(=O)N[C@@H](CCCCN)C(=O)N[C@@H](C)C(=O)N[C@@H](Cc1ccccc1)C(=O)N[C@H](C(=O)NCC(=O)N[C@@H](CCC(=O)O)C(=O)N[C@H](C(=O)N[C@@H](CCSC)C(=O)N[C@@H](CC(N)=O)C(=O)N[C@@H](CO)C(=O)O)[C@@H](C)CC)C(C)C` [MAGAININ 2] (H-GIGKFLHSAKKFGKAFVGEIMNS-OH), the MIC against Staphylococcus aureus was 50 µg/mL (≈ 20.3 µM); in the data set on Micrococcus luteus it was 50 µg/mL (≈ 20.3 µM); against Pseudomonas aeruginosa it was 25 µg/mL (≈ 10.1 µM); with Escherichia coli, 50 µg/mL (≈ 20.3 µM).

These data come from ChEMBL document CHEMBL1140458, “Design and synthesis of novel antibacterial peptide-resin conjugates” (Bioorg Med Chem Lett, 2007).
